Screening results: PubChem, several laboratories
Hits are enriched below; roughly 3.9% of the tested compounds scored in any of these assays.
HIF act – HIF pathway transcriptional activators, primary screen, cell-based, U2OS HRE-luciferase, luminescence; U2OS HRE-luciferase reporter; normalized: DMSO 0%, desferrioxamine 100%; activation, % at 7.5 µM (by protocol); actives 0.32% (n = 300,000); AID 1910, 2009;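 active = mean activation of at least 10% of the iron chelator positive control signal, with at least half of replicates also reaching 10%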
AHR activator – AHR activators, primary screen, cell-based, luminescence, luciferase reporter, human. AHR-responsive luciferase reporter cells. activation, % at 5 µM. actives 2.5% (n = 320,000). AID 2796, 2010; in the data active = activation above about 47%;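 note: 0% = vehicle wells and 100% = reference agonist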
ABCB6 inh 2 – ABCB6 transporter inhibitors, primary screen, K562-ABCB6 cells, flow cytometry, MLPCN library; ATP-binding cassette sub-family B member 6 (Homo sapiens), Q9NP58; K562-ABCB6 porphyrin accumulation, 1 h; active compounds read low; fluorescence ratio to DMSO, % at 10 µM; actives 0.19% (n = 360,000); AID 602162, 2011;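 active = fluorescence ratio to DMSO below 75%, the collection mean minus 3 SD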;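 note: signal is porphyrin accumulated inside mitochondria; 100% equals median channel fluorescence of DMSO control wells; lower ratio means ABCB6 inhibition with less porphyrin fluorescence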
GAA850 FXN act – FXN promoter activators, primary screen, cell-based, luciferase luminescence, HEK293 lucGAA850; HEK293 lucGAA850 FXN promoter luciferase reporter, 24 h; percent of 10 µM SAHA response; activation, % at 6 µM; actives 0.56% (n = 360,000); AID 540364, 2011;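 active = activation above the average of all compounds screened plus 3 SD, cutoff fixed separately per campaign, cut at about 7.5% in these data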;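 note: 0% = DMSO wells and 100% = 10 µM SAHA wells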
SR-BI uptake up – activators of SR-BI mediated DiI-HDL uptake, primary screen, ldlA[mSR-BI] CHO cells, DiI fluorescence | actives 0.096% (n = 320,000) | activation, % at 12.5 µM | 3 h; 100 = double the neutral-control signal;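 active = mean replicate activation of at least 60% and every replicate at or above 60%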;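 note: 0% = median plate neutral-control signal and 100% = twice that signal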
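System: LDL receptor-deficient CHO ldlA cells overexpressing murine SR-BI | Timing: 3 h uptake period with compound, 37 °C | Medium: HEPES-buffered (25 mM, pH 7.4) F12 plus 0.5% BSA | Dosing: Single-point compound dose | Signal: Bottom-read fluorescence, 550/595 nm | Read-out: Retained DiI signal reflecting DiI-HDL uptake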
SR-BI DiI inh – inhibitors of SR-BI mediated HDL lipid uptake, primary screen, ldlA[mSR-BI] cells, fluorescence, single point; ldlA[mSR-BI] CHO cells, DiI-HDL uptake fluorescence, 3 h; actives 0.96% (n = 320,000); inhibition, % at 12.5 µM;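 active = mean replicate inhibition of at least 70% and a set share of replicates each scoring 70 or more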;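 note: 0% = median of neutral control wells and 100% = median of positive control wells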
Numbers without * were called inactive; ? = inconclusive; / = no result given.

SMILES | HIF act | AHR activator | ABCB6 inh 2 | GAA850 FXN act | SR-BI uptake up | SR-BI DiI inh
CCCC(=O)Nc1nc(-c2ccc(OC)cc2)cs1 | 1.4 | 3.0 | 100.0 | 2.8 | -32.5 | 32.5
COc1cc2ccccc2cc1C(=O)NNC(=O)c1ccccc1O | 11.9* | 32.6 | 92.0 | -1.6 | -128.6 | 128.6*
COc1ccccc1NC(=O)c1cccnc1 | 1.5 | 67.8* | 94.0 | 5.2 | / | /
Cc1cc(NCCCn2ccnc2)n2ncc(-c3ccc(Cl)cc3)c2n1 | -1.2 | 125.9* | 101.0 | 0.1 | -55.5 | 55.5
Cc1ccccc1NC(=O)CSc1nc(N)c(C#N)c(-c2cccs2)c1C#N | -0.7 | 6.0 | 101.0 | -2.2 | 3.0 | -3.0
O=c1c2ccccc2nc(COc2ccccc2)n1/N=C/c1cc([N+](=O)[O-])ccc1O | 11.2* | 7.0 | 94.0 | -3.8 | -130.2 | 130.2*
Cc1ccc(C(=O)NNC(=O)c2cc3ccccc3cc2O)cc1 | 0.5 | 2.2 | 97.0 | 0.9 | -123.0 | 123.0*
CCN1CCN(CC(=O)c2c(C)n(C)c3ccc(OC)cc23)CC1 | / | 2.4 | 90.0 | 1.0 | -4.8 | 4.8
O=C(Nc1ccccc1C(=O)O)c1ccc(NC(=O)C2CC2)cc1 | -0.9 | -1.4 | 95.0 | 1.6 | -4.2 | 4.2
COc1ccc(-c2sc3cc4c(cc3c2C#CC2(N)CCCCC2)OCO4)cc1 | / | 66.5* | 102.0 | 0.5 | -43.3 | 43.3
CCOc1ccc(C(=O)Nc2cccc(-c3ccc(N4CCOCC4)nn3)c2)cc1OCC | 2.7 | 8.5 | 94.0 | 0.3 | -89.9 | 89.9*
Cc1ccc(C(=O)NNC(=O)c2ccccc2-n2cccc2)cc1 | -0.2 | 44.9 | 98.0 | 0.1 | 9.8 | -9.8
O=C(NCCc1csc(-c2cccnc2)n1)c1ccc(Br)o1 | 0.2 | 65.3* | 104.0 | -1.8 | 2.6 | -2.6
Cc1ccc(SCC2(O)CCN(S(=O)(=O)c3ccc(Cl)cc3)CC2)cc1 | -0.1 | 2.1 | 88.0 | 0.5 | 0.7 | -0.7
CCOC(=O)c1sc2nc(N3CCCC3)c3c(c2c1N)CC(C)(C)OC3 | 0.1 | -21.8 | 96.0 | 4.8 | -70.9 | ?
Cc1ccc(S(=O)(=O)N2CCCCC2)cc1NC(=O)c1ccc(Cl)nc1 | / | 74.5* | 88.0 | 0.5 | -17.9 | 17.9
Cc1cc(/C=C2/NC(=O)N(c3ccccc3)C2=O)c(C)n1-c1cccnc1 | 2.0 | 108.8* | 142.0 | 2.2 | -6.8 | 6.8
c1ccc2nc(-c3nc4ccccc4o3)ccc2c1 | -2.8 | 90.0* | 105.0 | -4.5 | 18.8 | -18.8
CCOc1ccc(NC(=O)CN(C)C(=O)c2ccccc2CCc2ccccc2)cc1OCC | -0.3 | 6.0 | 98.0 | -4.5 | -94.1 | 94.1*
C/C(=N\NC(=O)c1cccc(N/N=C(\C)c2ccncc2)c1)c1ccncc1 | -0.2 | 66.7* | 93.0 | 2.2 | -60.6 | 60.6
C(=N\Nc1nc2ccccc2[nH]1)/c1cccs1 | 2.4 | 74.0* | 87.0 | 5.1 | 3.6 | -3.6
Nc1nccnc1C(=O)OCC(=O)Nc1cccc(S(=O)(=O)N2CCCCC2)c1 | -0.7 | -1.5 | 96.0 | 5.2 | -15.1 | 15.1
CC1CCC(=C(C#N)c2nc(-c3cc4ccccc4oc3=O)cs2)CC1 (centres undefined) | 4.5 | 9.5 | 95.0 | 3.6 | -76.1 | 76.1*
FC(F)(F)Oc1ccc(NC(=S)NCCCN2CCOCC2)cc1 | 0.0 | -1.4 | 96.0 | -0.7 | 9.3 | -9.3
Cc1cc(N2CCCC2)nc(SCC(=O)c2ccccc2)n1 | 1.5 | 20.0 | 105.0 | 4.6 | -16.2 | 16.2
SMILES | HIF act | AHR activator | ABCB6 inh 2 | GAA850 FXN act | SR-BI uptake up | SR-BI DiI inh
CCCCNC(=O)c1ccccc1NC(=O)c1ccc2c(c1)OCO2 | -0.1 | 58.1* | 106.0 | 0.1 | -29.7 | 29.7
Cc1ccccc1NC1=C/C(=N\S(=O)(=O)c2ccc(C(=O)O)cc2)c2ccccc2C1=O | -14.1 | 21.7 | 104.0 | 0.2 | 5.0 | -5.0
C/C(=N\NC(=O)c1cccc([N+](=O)[O-])c1)c1ccncc1 | -0.7 | 78.3* | 94.0 | 1.5 | 12.5 | -12.5
COc1cc(/C=C2/NC(=O)NC2=O)cc(Br)c1OCc1cccc(C(=O)O)c1 | 0.0 | 2.5 | 103.0 | 1.7 | 7.1 | -7.1
COc1ccc(/C=N/Nc2cc(C)nc3ccc(Br)cc23)cc1 | -11.1 | 70.7* | 96.0 | -2.6 | -63.5 | 63.5
Cc1nc(C)c(-c2csc(Nc3cccnc3)n2)s1 | 1.0 | 94.1* | 96.0 | 3.0 | -59.8 | 59.8
Cc1cccc(NC(=O)c2nc[nH]c2C(=O)NC[C@@H](C)O)c1 | / | / | 107.0 | -2.1 | / | /
CN(C(=O)C(C)(C)C)c1ccc(OCC(=O)N2CCc3ccccc3C2)cc1 | -0.3 | -1.2 | 82.0 | -1.5 | -94.8 | 94.8*
O=C(N/N=C/c1ccc(-c2cccc(C(F)(F)F)c2)o1)c1ccccc1O | 0.4 | 17.7 | 97.0 | -1.2 | -15.3 | 15.3
O=C(Nc1cccnc1)Nc1ccccc1Cl | 1.0 | 25.4 | 103.0 | -1.4 | / | /
O=C(C#Cc1ccccc1)c1cccc([N+](=O)[O-])c1 | / | -1.0 | 71.0* | 1.6 | 26.8 | -26.8
CC1CN(S(=O)(=O)c2ccc(C(=O)Nc3ccc(S(=O)(=O)N4CCOCC4)cc3)cc2)CC(C)O1 (centres undefined) | 0.0 | -6.2 | 107.0 | -2.4 | 10.2 | -10.2
CCC(C)Sc1cc(-c2nc3cc(C)ccn3c2NC2CCCCC2)ccc1OC (centres undefined) | / | 10.5 | 265.0 | 0.8 | -44.7 | 44.7
Cc1ccc(/C=N/NC(=O)c2ccoc2C)s1 | 1.9 | 55.5* | 95.0 | 4.4 | 9.0 | -9.0
O=C(N/N=C/c1cc2cc3c(cc2nc1Cl)OCO3)c1ccncc1 | 345.2* | 63.7* | 106.0 | -1.9 | -11.8 | 11.8
O=C(Nc1nccs1)c1cncc(Br)c1 | 2.7 | 56.4* | 97.0 | 3.2 | -34.1 | 34.1
Cc1ccc(S(=O)(=O)Cc2ccc(C(=O)NCc3cccs3)o2)cc1 | -0.4 | 0.1 | 97.0 | -0.9 | 14.6 | -14.6
COc1ccc(C(=O)Nc2nc3ccccc3c(=O)[nH]2)cc1 | 0.2 | 73.6* | 84.0 | 2.0 | -2.5 | 2.5
COc1ccc(/C=N/NC(=O)c2cccc([N+](=O)[O-])c2)cc1O | 0.3 | 8.3 | 98.0 | -0.8 | 10.4 | -10.4
Cc1ccc(-n2ncc3c2CC(C)(C)CC3NC(=O)CCCN2CCCCC2=O)cc1 (centres undefined) | 0.3 | 0.3 | 99.0 | 1.8 | 2.0 | -2.0
CCc1nc(N2CCN(C(=O)CCCl)CC2)c2c3c(sc2n1)CCCC3 | / | / | 96.0 | 1.6 | / | /
Cc1ccc(Nc2nnc(SC/C(O)=C(\C#N)c3nc4ccccc4[nH]3)s2)c(C)c1 | -0.3 | 55.0* | 104.0 | -1.2 | 22.8 | -22.8
